Calls of active or inactive are those of the source. The calls are words filed in the database; no cut-off is given here.
Columns and labels:
Malme-3M = assay: Cytotoxicity against human MALME-3M cells assessed as cell growth at 10 uM; assay type: functional; details: read-out: Activity
Summary of the method: (§1)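 Single-dose screen at 10 µM against the 60 human cell line panel, run by the NCI Developmental Therapeutics Program and scored as cell growth.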

UACC-62 = assay: Cytotoxicity against human UACC62 cells assessed as cell growth at 10 uM; assay type: functional; details: read-out: Activity
[1] = target: DNA topoisomerase 2-alpha (Homo sapiens) (UniProt P11388); assay: Inhibition of topoisomerase 2 alpha catalytic activity assessed as decatenation of kinetoplast DNA at 100 uM after 15 mins by agarose gel electrophoresis
Chain of DNA topoisomerase 2-alpha (Homo sapiens) (P11388 whole entry): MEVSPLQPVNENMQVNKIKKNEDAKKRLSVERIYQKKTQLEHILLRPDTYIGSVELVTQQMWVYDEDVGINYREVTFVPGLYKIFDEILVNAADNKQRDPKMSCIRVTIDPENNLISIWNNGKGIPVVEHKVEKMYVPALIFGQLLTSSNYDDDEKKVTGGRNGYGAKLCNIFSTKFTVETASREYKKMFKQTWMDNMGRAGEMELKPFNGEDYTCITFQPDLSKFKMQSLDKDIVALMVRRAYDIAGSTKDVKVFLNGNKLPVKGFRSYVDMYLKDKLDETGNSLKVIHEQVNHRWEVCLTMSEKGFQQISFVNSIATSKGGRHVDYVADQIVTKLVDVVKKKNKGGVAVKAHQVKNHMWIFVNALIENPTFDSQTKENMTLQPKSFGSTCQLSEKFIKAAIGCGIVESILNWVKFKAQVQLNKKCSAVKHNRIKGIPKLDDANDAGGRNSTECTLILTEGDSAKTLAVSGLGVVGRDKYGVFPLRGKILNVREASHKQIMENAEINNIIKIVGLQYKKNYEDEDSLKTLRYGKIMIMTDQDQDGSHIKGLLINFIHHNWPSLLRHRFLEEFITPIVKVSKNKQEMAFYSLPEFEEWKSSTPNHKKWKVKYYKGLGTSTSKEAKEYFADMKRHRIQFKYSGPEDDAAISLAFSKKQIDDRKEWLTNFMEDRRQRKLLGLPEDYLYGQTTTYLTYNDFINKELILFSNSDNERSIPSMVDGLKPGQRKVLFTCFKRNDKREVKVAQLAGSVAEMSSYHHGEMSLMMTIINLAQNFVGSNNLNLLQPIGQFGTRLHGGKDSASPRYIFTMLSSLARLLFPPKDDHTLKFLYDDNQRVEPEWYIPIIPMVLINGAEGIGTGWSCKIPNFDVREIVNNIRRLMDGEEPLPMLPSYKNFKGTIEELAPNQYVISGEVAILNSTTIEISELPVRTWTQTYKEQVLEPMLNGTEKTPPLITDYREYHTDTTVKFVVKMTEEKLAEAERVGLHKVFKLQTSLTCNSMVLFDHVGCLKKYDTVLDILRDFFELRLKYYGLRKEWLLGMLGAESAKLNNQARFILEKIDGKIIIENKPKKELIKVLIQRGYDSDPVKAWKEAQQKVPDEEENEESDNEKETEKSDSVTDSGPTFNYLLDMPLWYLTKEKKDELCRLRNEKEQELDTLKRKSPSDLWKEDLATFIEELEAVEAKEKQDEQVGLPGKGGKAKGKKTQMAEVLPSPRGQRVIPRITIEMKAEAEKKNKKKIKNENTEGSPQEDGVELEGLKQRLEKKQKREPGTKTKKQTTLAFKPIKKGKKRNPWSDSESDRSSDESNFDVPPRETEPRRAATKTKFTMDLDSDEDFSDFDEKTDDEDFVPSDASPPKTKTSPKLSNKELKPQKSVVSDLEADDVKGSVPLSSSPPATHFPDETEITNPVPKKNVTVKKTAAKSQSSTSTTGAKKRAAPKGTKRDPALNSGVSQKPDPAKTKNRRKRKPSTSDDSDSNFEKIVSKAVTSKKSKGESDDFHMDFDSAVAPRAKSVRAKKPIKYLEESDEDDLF

RPMI-8226 = assay: Cytotoxicity against human RPMI8226 cells assessed as cell growth at 10 uM; assay type: functional; details: read-out: Activity; summary of the method: as §1
HT-29 = assay: Cytotoxicity against human HT-29 cells assessed as cell growth at 10 uM; assay type: functional; details: read-out: Activity; summary of the method: as §1
ACHN = assay: Cytotoxicity against human ACHN cells assessed as cell growth at 10 uM; assay type: functional; details: read-out: Activity; summary of the method: as §1
OVCAR-5 = assay: Cytotoxicity against human OVCAR5 cells assessed as cell growth at 10 uM; assay type: functional; details: read-out: Activity; summary of the method: as §1
SF-295 = assay: Cytotoxicity against human SF295 cells assessed as cell growth at 10 uM; assay type: functional; details: read-out: Activity; summary of the method: as §1
HCT-15 = assay: Cytotoxicity against human HCT15 cells assessed as cell growth at 10 uM; assay type: functional; details: read-out: Activity; summary of the method: as §1
HOP-62 = assay: Cytotoxicity against human HOP62 cells assessed as cell growth at 10 uM; assay type: functional; details: read-out: Activity; summary of the method: as §1
SN12C = assay: Cytotoxicity against human SN12C cells assessed as cell growth at 10 uM; assay type: functional; details: read-out: Activity; summary of the method: as §1
NCI-H460 = assay: Cytotoxicity against human NCI-H460 cells assessed as cell growth at 10 uM; assay type: functional; details: read-out: Activity; summary of the method: as §1
M14 = assay: Cytotoxicity against human M14 cells assessed as cell growth at 10 uM; assay type: functional; details: read-out: Activity; summary of the method: as §1
MDA-MB-231 [2] = assay: Cytotoxicity against human MDA-MB-231 cells assessed as cell growth at 10 uM; assay type: functional; details: read-out: Activity; summary of the method: as §1
UO-31 = assay: Cytotoxicity against human UO31 cells assessed as cell growth at 10 uM; assay type: functional; details: read-out: Activity
A549 = assay: Cytotoxicity against human A549 cells assessed as cell growth at 10 uM; assay type: functional; details: read-out: Activity; summary of the method: as §1
SW948 = assay: Antiproliferative activity against human SW948 cells after 3 days by XTT assay; assay type: functional, cell-based; details: SW948, 72 h
Summary of the method: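 Cells plated at 4000/well and grown 1 day at 37 °C, then exposed to a range of drug concentrations for 3 more days. Read-out by XTT tetrazolium reduction on a plate reader. Each concentration run in triplicate. IC50 taken from a linear-quadratic fit. Assays repeated two or three times and reported as mean ± SE. HCT-116 kept in modified McCoy's 5a and SW948 in Leibovitz's L-15, each with 10% heat-inactivated FBS and 2 mM L-glutamine.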

SK-MEL-5 = assay: Cytotoxicity against human SK-MEL-5 cells assessed as cell growth at 10 uM; assay type: functional; details: read-out: Activity; summary of the method: as §1
[3] = Cytotoxicity against human Hs 578T cells assessed as cell growth at 10 uM; assay type: functional; details: read-out: Activity; summary of the method: as §1
MDA-MB-468 = assay: Cytotoxicity against human MDA-MB-468 cells assessed as cell growth at 10 uM; assay type: functional; details: read-out: Activity; summary of the method: as §1
UACC-257 = assay: Cytotoxicity against human UACC257 cells assessed as cell growth at 10 uM; assay type: functional; details: read-out: Activity
786-0 = assay: Cytotoxicity against human 786-0 cells assessed as cell growth at 10 uM; assay type: functional; details: read-out: Activity; summary of the method: as §1
MDA-MB-231 [4] = assay: Antiproliferative activity against human MDA-MB-231 cells after 3 days by MTT assay; assay type: functional, cell-based; details: MDA-MB-231, 72 h
Summary of the method: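 MDA-MB-231 cells kept in RPMI 1640 with 10% heat-inactivated FBS and 25 mM HEPES at 37 °C in 5% CO2. Plated at about 15 000/well and preincubated 1 day, then exposed to compound for 3 days at 37 °C, with doses in triplicate. MTT added for 4 h, formazan dissolved in detergent overnight at room temperature in the dark, OD read at 580 nm against a cell-free blank. Cell numbers from a calibration curve; IC50 from dose-response curves.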

**Q.** For C=C(C)[C@@H]1CC[C@]2(C(O)=S)CC[C@]3(C)[C@H](CC[C@@H]4[C@@]5(C)CC[C@H](O)C(C)(C)[C@@H]5CC[C@]43C)[C@@H]12, which growth at 10 µM (Malme-3M) is on record?
**A.** Its growth at 10 µM is 102%.

**Q.** What about the growth at 10 µM (UACC-62) of the same compound?
**A.** The growth at 10 µM was 96.8%.

**Q.** And the inhibition [1]?
**A.** Its inhibition is “Active”.

**Q.** What about the growth at 10 µM (RPMI-8226) of the same compound?
**A.** The growth at 10 µM was 113%.

**Q.** And the growth at 10 µM (HT-29)?
**A.** The growth at 10 µM was 112%.

**Q.** And the growth at 10 µM (ACHN)?
**A.** The growth at 10 µM was 96.3%.

**Q.** And the growth at 10 µM (OVCAR-5)?
**A.** Its growth at 10 µM is 119%.

**Q.** And the growth at 10 µM (SF-295)?
**A.** Its growth at 10 µM is 98.4%.

**Q.** What about the growth at 10 µM (HCT-15) of the same compound?
**A.** Its growth at 10 µM is 104%.

**Q.** And the growth at 10 µM (HOP-62)?
**A.** The growth at 10 µM was 80%.

**Q.** What about the growth at 10 µM (SN12C) of the same compound?
**A.** The growth at 10 µM was 102%.

**Q.** What about the growth at 10 µM (NCI-H460) of the same compound?
**A.** The growth at 10 µM was 109%.

**Q.** What about the growth at 10 µM (M14) of the same compound?
**A.** Its growth at 10 µM is 96%.

**Q.** And the growth at 10 µM (MDA-MB-231 [2])?
**A.** Its growth at 10 µM is 114%.

**Q.** And the growth at 10 µM (UO-31)?
**A.** Its growth at 10 µM is 89.5%.

**Q.** And the growth at 10 µM (A549)?
**A.** The growth at 10 µM was 93%.

**Q.** What about the IC50 (SW948) of the same compound?
**A.** The IC50 was greater than 25 µM.

**Q.** And the growth at 10 µM (SK-MEL-5)?
**A.** The growth at 10 µM was 99.7%.

**Q.** What about the growth at 10 µM [3] of the same compound?
**A.** Its growth at 10 µM is 105%.

**Q.** And the growth at 10 µM (MDA-MB-468)?
**A.** Its growth at 10 µM is 105%.

**Q.** What about the growth at 10 µM (UACC-257) of the same compound?
**A.** Its growth at 10 µM is 105%.

**Q.** And the growth at 10 µM (786-0)?
**A.** The growth at 10 µM was 93.8%.

**Q.** And the IC50 (MDA-MB-231 [4])?
**A.** Its IC50 is greater than 25 µM.

Reference: ChEMBL document CHEMBL1154235, “Rational design and semisynthesis of betulinic acid analogues as potent topoisomerase inhibitors” (J Nat Prod, 2009)
